In ChEMBL document CHEMBL1142726, “In search of a novel anti-HIV drug: multidisciplinary coordination in the discovery of 4-[[4-[[4-[(1E)-2-cyanoethenyl]-2,6-dimethylphenyl]amino]-2- pyrimidinyl]amino]benzonitrile (R278474, rilpivirine)” (J Med Chem, 2005):

Tests used:
[1] = test system: Human immunodeficiency virus 1; assay: Effective concentration against human immunodeficiency virus type 1Y181C mutant strain; format: functional, organism-based
How it was run: (§1)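 MT-4 human T cells infected with wild-type or mutant HIV-1, exposed to a range of compound concentrations in medium with 10% fetal calf serum. After 5 days at 37 °C, viability of infected and mock-infected cells was read by automated MTT colorimetric assay. […] 95% confidence limits are approximately EC50/4 to EC50×4.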

[2] = test system: Human immunodeficiency virus 1; assay: Effective concentration against human immunodeficiency virus type 1 in K103N mutant strain; format: functional, organism-based; how it was run: as §1
[3] = test system: Human immunodeficiency virus 1; assay: Effective concentration against human immunodeficiency virus type 1 Y188L mutant strain; format: functional, organism-based; how it was run: as §1
[4] = test system: Human immunodeficiency virus 1; assay: Effective concentration against human immunodeficiency virus type 1 L100I mutant strain; format: functional, organism-based; how it was run: as §1
[5] = test system: Human immunodeficiency virus 1; assay: Effective concentration against human immunodeficiency virus type 1 wild type strain; format: functional, organism-based
[6] = test system: Human immunodeficiency virus 1; assay: Effective concentration against human immunodeficiency virus type 1 G190S mutant strain; format: functional, organism-based; how it was run: as §1
[7] = test system: Human immunodeficiency virus 1; assay: Effective concentration against human immunodeficiency virus type 1 Y181C mutant was determined; format: functional, organism-based; how it was run: as §1
[8] = test system: Human immunodeficiency virus 1; assay: Effective concentration against human immunodeficiency virus type 1 K103N and Y181C mutant strain; format: functional, organism-based; how it was run: as §1
[9] = test system: Human immunodeficiency virus 1; assay: Effective concentration against human immunodeficiency virus type 1 K103N mutant strain; format: functional, organism-based; how it was run: as §1
[10] = test system: Human immunodeficiency virus 1; assay: Effective concentration against human immunodeficiency virus type 1 wild type srtain; format: functional, organism-based
How it was run: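 MT-4 human T-cells infected with wild-type HIV-1 and exposed to a range of compound concentrations in medium with 10% fetal calf serum. After 5 days at 37 °C, viability was read by automated MTT colorimetric assay, with mock-infected cells run in parallel.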

[11] = test system: Human immunodeficiency virus 1; assay: Effective concentration against rhuman immunodeficiency virus type 1 Y181C mutant strain; format: functional, organism-based; how it was run: as §1
[12] = test system: Human immunodeficiency virus 1; assay: Effective concentration against rhuman immunodeficiency virus type 1 L100I mutant strain; format: functional, organism-based; how it was run: as §1
[13] = test system: Human immunodeficiency virus 1; assay: Effective concentration against rhuman immunodeficiency virus type 1 K103N and Y181C mutant strains; format: functional, organism-based
[14] = test system: Human immunodeficiency virus 1; assay: Effective concentration against human immunodeficiency virus type 1 wild type; format: functional, organism-based; how it was run: as §1
[15] = Half life in dog was determined by intravenous administration; format: ADME, organism-based, Canis lupus familiaris; details: in vivo
How it was run: (§2)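 Pharmacokinetics after single iv dosing of drug formulated in PEG 400. Species: Sprague-Dawley rat (4 mg/kg), beagle dog, cynomolgus monkey and white New Zealand rabbit (1.25 mg/kg each). Elimination half-life (t1/2) and exposure (AUCinf) calculated from plasma concentration–time data.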

[16] = Area under the concentration time curve value in rat (intravenous dosage of 4 mg/kg) was determined; format: ADME, organism-based; parameters: dose 4 mg/kg, route intravenous; details: in vivo; how it was run: as §2
[17] = Area under the concentration time curve in dog (intravenous dosage of 1.25 mg/kg) was determined; format: ADME, organism-based, Canis lupus familiaris; parameters: dose 1.25 mg/kg, route intravenous; details: in vivo; how it was run: as §2
[18] = test system: Human immunodeficiency virus 1; assay: Effective concentration against rhuman immunodeficiency virus type 1 wild type mutant strain; format: functional, organism-based; how it was run: as §1
[19] = Area under the concentration time curve in monkey (intravenous dosage of 1.25 mg/ kg) was determined; format: ADME; details: cercopithecidae, in vivo; how it was run: as §2
[20] = Half life in rat was determined after oral administration; format: ADME, organism-based; details: in vivo
How it was run: (§3)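 Oral administration of drug formulated in PEG 400 to Sprague-Dawley rat and beagle dog. Elimination half-life calculated from plasma concentration–time data.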

[21] = In vivo half life in dog was determined after oral administration; format: ADME, organism-based, Canis lupus familiaris; how it was run: as §3
[22] = Half life in rat was determined after intravenous administration; format: ADME, organism-based; details: in vivo; how it was run: as §2
[23] = test system: Human immunodeficiency virus 1; assay: Effective concentration against human immunodeficiency virus type 1 K103N and Y181C mutant strains; format: functional, organism-based; how it was run: as §1
[24] = test system: Human immunodeficiency virus 1; assay: Effective concentration against human immunodeficiency virus type 1 Y181C mutant strain; format: functional, organism-based; how it was run: as §1
[25] = Area under the concentration time curve in rabbit (intravenous dosage of 1.25 mg/kg) was determined; format: ADME, organism-based, Oryctolagus cuniculus; parameters: dose 1.25 mg/kg, route intravenous; details: in vivo; how it was run: as §2

Cc1cc(C)c(Nc2ccnc(Nc3ccc(C#N)cc3)n2)c(C)c1 [DAPIVIRINE]
EC50 [1]: 7 nM
EC50 [2]: 2 nM
EC50 [3]: 37 nM
EC50 [4]: 11 nM
EC50 [5]: 1.2 nM
EC50 [6]: 2 nM

O=C1Nc2ccc(Cl)cc2[C@@](C#CC2CC2)(C(F)(F)F)O1 [EFAVIRENZ]
EC50 [7]: 2 nM
EC50 [8]: 37 nM
EC50 [3]: 78 nM
EC50 [4]: 35 nM
EC50 [9]: 28 nM
EC50 [6]: 275 nM
EC50 [10]: 1.4 nM

Cc1ccnc2c1NC(=O)c1cccnc1N2C1CC1 [NEVIRAPINE]
EC50 [11]: 10000 nM
EC50 [12]: 597 nM
EC50 [13]: 10000 nM
EC50 [14]: 81 nM
EC50 [3]: 10000 nM
EC50 [9]: 2880 nM
EC50 [6]: 1000 nM

Cc1cc(/C=C/C#N)cc(C)c1Nc1ccnc(Nc2ccc(C#N)cc2)n1 [RILPIVIRINE]
half-life [15]: 31 h
AUC [16]: 3100 ng·h/mL
AUC [17]: 8700 ng·h/mL
EC50 [18]: 0.4 nM
AUC [19]: 1400 ng·h/mL
half-life [20]: 2.8 h
half-life [21]: 39 h
half-life [22]: 4.4 h
EC50 [3]: 2 nM
EC50 [23]: 1 nM
EC50 [4]: 0.4 nM
EC50 [24]: 1.3 nM
EC50 [9]: 0.3 nM
EC50 [6]: 0.1 nM
AUC [25]: 44000 ng·h/mL
